Assay results reported in PMC3742633 (Molecular cancer therapeutics, 2013).
pIC50: −log10 of the molar value.

Columns and labels:
SK-MEL-2 = experiment: NCI 60 cell line screen, Sulforhodamine B Assay; assay type: cell-based; details: Homo sapiens, SK-MEL-2, 48 h
Method in brief: (§1)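 Run through the NCI-60 screening service: human cancer cell lines exposed to test compound for 48 h. Growth read as cellular protein content by sulforhodamine B staining, and GI50 derived from this.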

SF-539 = experiment: NCI 60 cell line screen, Sulforhodamine B Assay; assay type: cell-based; details: Homo sapiens, SF-539, 48 h
Method in brief: as §1

HOP-92 = experiment: NCI 60 cell line screen, Sulforhodamine B Assay; assay type: cell-based; details: Homo sapiens, HOP-92, 48 h
Method in brief: as §1

OVCAR-5 = experiment: NCI 60 cell line screen, Sulforhodamine B Assay; assay type: cell-based; details: Homo sapiens, OVCAR-5, 48 h
Method in brief: as §1

HOP-62 = experiment: NCI 60 cell line screen, Sulforhodamine B Assay; assay type: cell-based; details: Homo sapiens, HOP-62, 48 h
Method in brief: as §1

OVCAR-3 = experiment: NCI 60 cell line screen, Sulforhodamine B Assay; assay type: cell-based; details: Homo sapiens, OVCAR-3, 48 h
Method in brief: as §1

BT-549 = experiment: NCI 60 cell line screen, Sulforhodamine B Assay; assay type: cell-based; details: Homo sapiens, BT-549, 48 h
Method in brief: as §1

SK-MEL-28 = experiment: NCI 60 cell line screen, Sulforhodamine B Assay; assay type: cell-based; details: Homo sapiens, SK-MEL-28, 48 h
Method in brief: (§2)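 Run through the National Cancer Institute 60 cell line screening service on its panel of 59 human cancer lines in vitro. Cytostatic/toxic effect was read as cellular protein content (sulforhodamine B) over 48 h.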

CCRF-CEM = experiment: NCI 60 cell line screen, Sulforhodamine B Assay; assay type: cell-based; details: Homo sapiens, 48 h
Method in brief: as §1

NCI-H460 = experiment: NCI 60 cell line screen, Sulforhodamine B Assay; assay type: cell-based; details: Homo sapiens, NCI-H460, 48 h
Method in brief: as §1

Jurkat or H522 cells = experiment: 2-[1-14C]-deoxy-D-glucose uptake; assay type: cell-based, human; details: three hours exposure, Jurkat and H522
Method in brief: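 Jurkat or H522 cells in RPMI 1640 + 10% FCS + 50 μg/ml gentamycin at 100,000/ml, treated immediately with DMSO vehicle or test compound for 3 h. Washed in glucose-free RPMI, 30 min with inhibitor, then 1 h with 14C-2-deoxyglucose (0.1 μCi/μl stock). Ice-cold washes, 0.5% SDS lysis, scintillation counting; counts normalized to BCA protein.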

NCI/ADR-RES = experiment: NCI 60 cell line screen, Sulforhodamine B Assay; assay type: cell-based; details: Homo sapiens, 48 h
Method in brief: as §1

A549/ATCC = experiment: NCI 60 cell line screen, Sulforhodamine B Assay; assay type: cell-based; details: Homo sapiens, A549, 48 h
Method in brief: as §1

Solubility = assay type: physicochemical
RPMI-8226 = experiment: NCI 60 cell line screen, Sulforhodamine B Assay; assay type: cell-based; details: Homo sapiens, RPMI-8226, 48 h
Method in brief: as §1

Jurkat and H522 cells = experiment: Intracellular ATP bioluminescence assay; assay type: cell-based, human
Method in brief: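 After plating at 1×10^5 cells/well (24 h, 37°C, 5% CO2) and 3 h test compound exposure, adherent cells were washed with cold PBS, lysed in passive lysis buffer and scraped. One freeze (−80°C)/thaw (37°C) cycle, cleared at 4°C. ATP read by firefly luciferase/D-luciferin luminescence at 560 nm against an ATP standard curve, as nmol/mg BCA protein.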

LLC tumors [1] = experiment: Lewis lung carcinoma; assay type: in vivo, C57Bl/6 mice
Method in brief: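 C57Bl/6 mice (20 g) given 1×10^6 LLC cells s.c. in PBS. At 150–200 mg tumor mass, groups of 8 randomized to DMSO or test compound 25 mg/kg i.p. (methods: every 3 days ×4). Blinded caliper tumor mass and body mass recorded daily; lungs examined for metastases after 14 days. Separate subgroup at day 4: tumors assayed for F26BP, plus H&E and anti-cleaved caspase 3 immunohistochemistry on formalin-fixed paraffin sections.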

SK-OV-3 = experiment: NCI 60 cell line screen, Sulforhodamine B Assay; assay type: cell-based; details: Homo sapiens, SK-OV-3, 48 h
Method in brief: as §2

LLC tumors [2] = experiment: 18F-FDG micro-PET imaging of LLC-bearing mice; assay type: in vivo, C57Bl/6 mice; details: 25 mg/kg i.p. once, 45 minutes, normalized to FDG uptake in the cerebellum
Method in brief: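 Tumor-bearing mice were anesthetized with isoflurane and given 200 μCi FDG i.v. by tail vein. Baseline 15-min static micro-PET scans were taken 45 min after tracer (OSEM, 6 subsets/4 iterations). Tumor and cerebellum regions of interest were quantified in quadruplicate. 24 h later, test compound 25 mg/kg i.p. once, then re-scan 45 min later.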

MOLT-4 = experiment: NCI 60 cell line screen, Sulforhodamine B Assay; assay type: cell-based; details: Homo sapiens, MOLT-4, 48 h
Method in brief: as §1

MDA-MB-435 = experiment: NCI 60 cell line screen, Sulforhodamine B Assay; assay type: cell-based; details: Homo sapiens, MDA-MB-435, 48 h
Method in brief: as §1

MDA-MB-468 = experiment: NCI 60 cell line screen, Sulforhodamine B Assay; assay type: cell-based; details: Homo sapiens, MDA-MB-468, 48 h
Method in brief: as §1

[3] = tested on: H522 human lung adenocarcinoma cells; experiment: Cell viability, trypan blue exclusion; assay type: cell-based; details: NCI-H522, 48 h, read-out: IC50 cytotoxic effects (viability)
RXF 393 = experiment: NCI 60 cell line screen, Sulforhodamine B Assay; assay type: cell-based; details: Homo sapiens, RXF 393, 48 h
Method in brief: as §1

CAKI-1 = experiment: NCI 60 cell line screen, Sulforhodamine B Assay; assay type: cell-based; details: Homo sapiens, CAKI-1, 48 h
Method in brief: as §1

HL-60(TB) = experiment: NCI 60 cell line screen, Sulforhodamine B Assay; assay type: cell-based; details: Homo sapiens, HL-60, 48 h
Method in brief: as §1

MCF7 = experiment: NCI 60 cell line screen, Sulforhodamine B Assay; assay type: cell-based; details: Homo sapiens, MCF7, 48 h
Method in brief: as §1

HS 578T = experiment: NCI 60 cell line screen, Sulforhodamine B Assay; assay type: cell-based; details: Homo sapiens, 48 h
Method in brief: as §1

MDA-MB-231/ATCC = experiment: NCI 60 cell line screen, Sulforhodamine B Assay; assay type: cell-based; details: Homo sapiens, MDA-MB-231, 48 h
Method in brief: as §1

SF-268 = experiment: NCI 60 cell line screen, Sulforhodamine B Assay; assay type: cell-based; details: Homo sapiens, SF-268, 48 h
Method in brief: as §1

[4] = four days after initiation, n=4

O=C(C=Cc1ccc2ccccc2n1)c1ccncc1 [PFK15, 1-(4-pyridinyl)-3-(2-quinolinyl)-2-propen-1-one]
GI50 (SK-MEL-2): 6.46 µM
GI50 (SF-539): 2.51 µM
GI50 (HOP-92): 3.02 µM
GI50 (OVCAR-5): 5.37 µM
GI50 (HOP-62): 2.34 µM
GI50 (OVCAR-3): 3.16 µM
GI50 (BT-549): 2.75 µM
GI50 (SK-MEL-28): 2.09 µM
GI50 (CCRF-CEM): 3.8 µM
GI50 (NCI-H460): 3.47 µM
effect on glucose uptake (14C-2DG) (Jurkat or H522 cells): reduced
GI50 (NCI/ADR-RES): 3.89 µM
GI50 (A549/ATCC): 5.37 µM
solubility (Solubility): limited solubility
GI50 (RPMI-8226): 2.19 µM
PFK15-mediated ATP depletion [% control] (Jurkat and H522 cells; 5 mM glucose + 1 mM pyruvate, p value = 0.0017): 45.62 ± 1.72%
PFK15-mediated ATP depletion [% control] (Jurkat and H522 cells; 5 mM glucose alone): 5.29 ± 0.85%
reversal of ATP depletion by glutamine (Jurkat and H522 cells; addition of 4 mM glutamine, data not shown): could not be significantly reversed
reversal of ATP depletion by lactate (Jurkat and H522 cells; addition of 10 mM lactate, data not shown): could not be significantly reversed
effect on intracellular ATP (Jurkat and H522 cells; three hours exposure, Jurkat and H522): reduced
effect on body mass of LLC-bearing mice (LLC tumors [1]; PFK15 i.p., C57Bl/6 mice): without a major effect
growth of established LLC tumors (LLC tumors [1]; PFK15 i.p., C57Bl/6 mice, 14 days): statistically significant reduction
lung metastases in LLC-bearing mice (LLC tumors [1]; after 14 days): no lung metastases
cells positive for cleaved caspase 3 by immunohistochemistry (LLC tumors [1]; [4]): marked increase
tumor-associated F26BP (LLC tumors [1]; [4]): reduced
GI50 (SK-OV-3): 15.1 µM
reduction in 18F-FDG uptake (LLC tumors [2]): ~ 50%
GI50 (MOLT-4): 2.24 µM
GI50 (MDA-MB-435): 3.24 µM
GI50 (MDA-MB-468): 1.66 µM
pIC50 [3]: 6.14
GI50 (RXF 393): 1.7 µM
GI50 (CAKI-1): 11.5 µM
GI50 (HL-60(TB)): 2.04 µM
GI50 (MCF7): 1.86 µM
GI50 (HS 578T): 20.9 µM
GI50 (MDA-MB-231/ATCC): 2.04 µM
GI50 (SF-268): 5.25 µM
